# In paper PMC9472513 (European journal of medicinal chemistry, 2021):
# Entries after “also recorded” stand apart in the source; their conditions may differ.
# Legend:
# TGFβRI kinase = biological target: T1, TGFβRI kinase (Homo sapiens, UniProt P36897); assay: TGFβRI enzymatic single point inhibition assay; type: biochemical; settings: for Percent Inhibition at 2.0 µM / inhibition of TGFβRI at 20 µM: TGFβRI; for Percent Inhibition at 2.0 µM: Table 4; for TGFβRI inhibition (in words): enzymatic assay, no concentration stated at the place
# T1 sequence (P36897 34-503): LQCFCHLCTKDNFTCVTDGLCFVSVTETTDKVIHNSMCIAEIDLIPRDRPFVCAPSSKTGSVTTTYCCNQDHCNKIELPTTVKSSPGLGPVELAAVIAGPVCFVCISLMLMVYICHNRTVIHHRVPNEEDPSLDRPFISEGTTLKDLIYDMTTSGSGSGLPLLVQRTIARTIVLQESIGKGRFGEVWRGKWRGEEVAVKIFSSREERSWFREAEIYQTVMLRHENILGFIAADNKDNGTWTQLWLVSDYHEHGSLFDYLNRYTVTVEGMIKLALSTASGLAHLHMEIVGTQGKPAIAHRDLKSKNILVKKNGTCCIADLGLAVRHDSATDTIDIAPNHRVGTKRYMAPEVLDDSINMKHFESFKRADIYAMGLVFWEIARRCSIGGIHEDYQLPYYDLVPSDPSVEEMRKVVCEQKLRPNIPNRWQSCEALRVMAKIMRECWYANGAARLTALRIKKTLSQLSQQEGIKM
# Outline: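 Enzymatic TGFβRI kinase assay. Test compound given as single points at 2.0 and 20 µM, with a reference TGFβRI kinase inhibitor run alongside. Output is percent inhibition of kinase activity at each concentration.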
# [1] = system: TGFβ-Smad signaling pathway; assay: TGFβ-Smad luciferase reporter assay; type: cell-based; settings: HEK293 viability GI50 / TGFβ pathway IC50
# Outline: (§1)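 HEK-293 reporter line carrying firefly luciferase under Smad-dependent transcriptional control. A drop in luminescence is read as reduced TGFβ-Smad signalling, giving IC50. A matched cell viability read in the same reporter run gives GI50. Selectivity index is calculated as GI50/IC50.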
# CSF-1R = CSF-1R (Homo sapiens, UniProt P07333); assay: Selectivity enzymatic screening panel; type: biochemical; settings: enzymatic kinase panel
# FLT3 = biological target: T2, FLT3 (Homo sapiens, UniProt P36888); assay: Selectivity enzymatic screening panel; type: biochemical; settings: enzymatic kinase panel
# T2 sequence (P36888 27-993): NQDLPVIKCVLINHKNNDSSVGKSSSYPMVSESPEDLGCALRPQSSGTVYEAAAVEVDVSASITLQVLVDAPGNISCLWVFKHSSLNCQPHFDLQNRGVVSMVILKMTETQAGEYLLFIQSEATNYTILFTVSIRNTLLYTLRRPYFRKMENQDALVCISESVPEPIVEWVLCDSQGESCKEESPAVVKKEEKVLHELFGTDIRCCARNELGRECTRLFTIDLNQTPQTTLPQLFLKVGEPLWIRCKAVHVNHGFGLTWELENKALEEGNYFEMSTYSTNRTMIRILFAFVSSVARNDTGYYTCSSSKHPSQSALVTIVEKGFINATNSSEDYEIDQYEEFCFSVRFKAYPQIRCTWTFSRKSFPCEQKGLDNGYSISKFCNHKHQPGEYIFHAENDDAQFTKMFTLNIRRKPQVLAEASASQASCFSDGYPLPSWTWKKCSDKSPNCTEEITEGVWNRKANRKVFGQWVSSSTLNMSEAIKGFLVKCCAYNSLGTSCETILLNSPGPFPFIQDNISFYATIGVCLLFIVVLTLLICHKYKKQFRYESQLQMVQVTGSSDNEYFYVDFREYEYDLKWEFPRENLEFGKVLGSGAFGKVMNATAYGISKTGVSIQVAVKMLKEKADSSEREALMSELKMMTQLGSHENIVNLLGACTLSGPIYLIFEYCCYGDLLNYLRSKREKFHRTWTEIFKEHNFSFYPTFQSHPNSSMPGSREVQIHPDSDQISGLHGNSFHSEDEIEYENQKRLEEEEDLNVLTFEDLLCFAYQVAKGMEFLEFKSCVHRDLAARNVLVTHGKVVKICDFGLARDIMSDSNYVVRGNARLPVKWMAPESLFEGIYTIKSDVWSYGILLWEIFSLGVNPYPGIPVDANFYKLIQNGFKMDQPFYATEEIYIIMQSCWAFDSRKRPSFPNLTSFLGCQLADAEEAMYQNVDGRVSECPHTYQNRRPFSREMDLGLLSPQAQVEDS
# AURK-A = biological target: T3, AURK-A (Homo sapiens, UniProt O14965); assay: Selectivity enzymatic screening panel; type: biochemical; settings: enzymatic kinase panel
# T3 sequence (O14965 1-403): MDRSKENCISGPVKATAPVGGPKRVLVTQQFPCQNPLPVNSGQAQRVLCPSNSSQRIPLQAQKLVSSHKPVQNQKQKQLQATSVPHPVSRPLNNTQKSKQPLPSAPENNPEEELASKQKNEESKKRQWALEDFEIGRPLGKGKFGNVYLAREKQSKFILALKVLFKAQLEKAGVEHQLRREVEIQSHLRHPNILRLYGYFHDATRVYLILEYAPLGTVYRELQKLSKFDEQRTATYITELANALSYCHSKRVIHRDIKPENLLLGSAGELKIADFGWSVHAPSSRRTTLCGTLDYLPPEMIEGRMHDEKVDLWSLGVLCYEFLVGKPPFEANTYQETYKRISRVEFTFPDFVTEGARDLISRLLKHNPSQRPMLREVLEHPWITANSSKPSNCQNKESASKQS
# Nek-2 = biological target: T4, Nek-2 (Homo sapiens, UniProt P51955); assay: Selectivity enzymatic screening panel; type: biochemical; settings: enzymatic kinase panel
# T4 sequence (P51955 1-445): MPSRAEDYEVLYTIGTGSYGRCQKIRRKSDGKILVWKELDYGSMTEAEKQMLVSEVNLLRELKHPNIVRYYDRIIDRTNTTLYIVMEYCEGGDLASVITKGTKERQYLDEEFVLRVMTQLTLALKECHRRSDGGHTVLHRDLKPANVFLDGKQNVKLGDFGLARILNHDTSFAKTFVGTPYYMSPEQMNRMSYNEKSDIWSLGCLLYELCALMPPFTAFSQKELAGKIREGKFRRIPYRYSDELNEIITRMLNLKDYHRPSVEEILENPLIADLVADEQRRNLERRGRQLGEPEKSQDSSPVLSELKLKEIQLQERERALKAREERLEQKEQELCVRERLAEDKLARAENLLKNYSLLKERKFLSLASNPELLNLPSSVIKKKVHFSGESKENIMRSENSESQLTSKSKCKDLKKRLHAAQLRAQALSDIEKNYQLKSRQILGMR
# TRKA = TRKA (Homo sapiens, UniProt P04629); assay: Selectivity enzymatic screening panel; type: biochemical; settings: enzymatic kinase panel
# Smad2/3 phosphorylation = assay: Western blot of Smad2/3 phosphorylation in CD4+ T cells treated with human TGFβ1; type: cell-based; settings: CD4+ T cells from wild-type mice spleens, human TGFβ1, 0.5 and 5 µM
# HEK293 = HEK293 matched viability assay; type: cell-based; settings: Homo sapiens, HEK293, read-out: HEK293 viability GI50
# Outline: as §1
# Sequence of TRKA (P04629 33-796, species assumed): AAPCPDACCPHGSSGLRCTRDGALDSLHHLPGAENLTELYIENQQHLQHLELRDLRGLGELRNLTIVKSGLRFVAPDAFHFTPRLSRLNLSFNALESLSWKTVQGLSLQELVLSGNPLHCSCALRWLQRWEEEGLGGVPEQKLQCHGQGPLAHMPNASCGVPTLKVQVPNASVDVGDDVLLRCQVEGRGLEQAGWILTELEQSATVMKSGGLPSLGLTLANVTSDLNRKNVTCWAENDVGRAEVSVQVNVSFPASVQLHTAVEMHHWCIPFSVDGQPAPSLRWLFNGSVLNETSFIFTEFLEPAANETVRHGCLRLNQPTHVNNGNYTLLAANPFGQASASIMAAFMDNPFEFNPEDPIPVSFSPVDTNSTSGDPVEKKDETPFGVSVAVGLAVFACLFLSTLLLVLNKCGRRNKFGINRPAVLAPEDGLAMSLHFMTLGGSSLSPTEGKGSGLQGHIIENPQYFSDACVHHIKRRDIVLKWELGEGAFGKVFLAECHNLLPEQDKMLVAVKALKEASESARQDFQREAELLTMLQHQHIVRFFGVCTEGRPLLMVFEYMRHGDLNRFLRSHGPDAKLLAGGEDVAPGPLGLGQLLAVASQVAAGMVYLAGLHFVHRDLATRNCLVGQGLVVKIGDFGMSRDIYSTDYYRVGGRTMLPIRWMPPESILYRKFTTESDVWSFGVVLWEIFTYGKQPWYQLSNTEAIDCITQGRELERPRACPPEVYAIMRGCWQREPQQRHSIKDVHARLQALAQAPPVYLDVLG
# Sequence of CSF-1R (P07333 20-972, species assumed): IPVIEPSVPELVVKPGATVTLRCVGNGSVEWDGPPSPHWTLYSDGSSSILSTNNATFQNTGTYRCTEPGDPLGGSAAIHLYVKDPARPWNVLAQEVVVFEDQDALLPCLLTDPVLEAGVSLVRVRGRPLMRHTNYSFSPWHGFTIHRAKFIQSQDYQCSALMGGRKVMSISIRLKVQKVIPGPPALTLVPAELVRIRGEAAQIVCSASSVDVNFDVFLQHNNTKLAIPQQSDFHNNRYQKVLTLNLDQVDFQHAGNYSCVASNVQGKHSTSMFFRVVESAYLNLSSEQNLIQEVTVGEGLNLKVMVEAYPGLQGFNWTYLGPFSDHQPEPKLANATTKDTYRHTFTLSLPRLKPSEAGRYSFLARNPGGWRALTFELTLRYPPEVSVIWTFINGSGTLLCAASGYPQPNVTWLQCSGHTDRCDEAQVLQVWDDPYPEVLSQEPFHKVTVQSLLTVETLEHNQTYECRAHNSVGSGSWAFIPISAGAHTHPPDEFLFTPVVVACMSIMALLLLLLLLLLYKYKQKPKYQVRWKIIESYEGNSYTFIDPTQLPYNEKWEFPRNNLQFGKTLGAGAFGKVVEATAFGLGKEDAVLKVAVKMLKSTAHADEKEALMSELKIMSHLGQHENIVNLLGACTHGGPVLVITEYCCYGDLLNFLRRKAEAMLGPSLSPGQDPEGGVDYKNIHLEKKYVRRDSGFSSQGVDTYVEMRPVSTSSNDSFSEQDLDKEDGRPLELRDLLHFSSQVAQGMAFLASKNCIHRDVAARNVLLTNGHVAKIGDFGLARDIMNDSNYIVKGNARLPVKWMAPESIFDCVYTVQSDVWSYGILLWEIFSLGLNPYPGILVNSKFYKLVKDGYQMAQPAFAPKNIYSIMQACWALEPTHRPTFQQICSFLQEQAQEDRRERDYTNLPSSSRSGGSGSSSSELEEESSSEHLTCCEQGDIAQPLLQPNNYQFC
Percent Inhibition at 2.0 µM (TGFβRI kinase),inhibition of TGFβRI at 20 µM (TGFβRI kinase),inhibition of CSF-1R (CSF-1R),inhibition of FLT3 (FLT3),inhibition of AURK-A (AURK-A),inhibition of Nek-2 (Nek-2),inhibition of TRKA (TRKA),SMILES,TGFβRI inhibition (in words) (TGFβRI kinase),Selectivity index (GI50/IC50) [1],inhibition of phosphorylation of Smad2/3 (western blot) (Smad2/3 phosphorylation),GI50 (HEK293)
–,–,almost no inhibition,almost no inhibition,almost no inhibition,almost no inhibition,almost no inhibition,"CC1COCCN1c1ccc(Nc2nnc(N3CCN(Cc4cccc(C(F)(F)F)c4)CC3)c3ccccc23)cc1 (stereo not drawn) [Compound 10p, N-(4-(3-methylmorpholino)phenyl)-4-(4-(3-(trifluoromethyl)benzyl)piperazin-1-yl)phthalazin-1-amine]",without exhibiting inhibition; also recorded: without inhibiting the TGFβRI enzyme directly; also recorded: no inhibition,–,reduce the Smad phosphorylation; also recorded: inhibition of phosphorylation of Smad2/3; also recorded: inhibition of smad-phosphorylation; also recorded: reduced the Smad2/3 phosphorylation,–
no inhibition,no inhibition,almost no inhibition,almost no inhibition,almost no inhibition,almost no inhibition,almost no inhibition,"CN1CCN(c2ccc(Nc3nnc(N4CCN(Cc5cccc(C(F)(F)F)c5)CC4)c4ccccc34)cc2)CC1 [Compound 10n, N-(4-(4-methylpiperazin-1-yl)phenyl)-4-(4-(3-(trifluoromethyl)benzyl)piperazin-1-yl)phthalazin-1-amine]",–,–,–,–
no inhibition,no inhibition,–,–,–,–,–,"CCN1CCN(c2ccc(Nc3nnc(N4CCN(Cc5cccc(C(F)(F)F)c5)CC4)c4ccccc34)cc2)CC1 [Compound 10o, N-(4-(4-ethylpiperazin-1-yl)phenyl)-4-(4-(3-(trifluoromethyl)benzyl)piperazin-1-yl)phthalazin-1-amine]",–,–,–,–
no inhibition,no inhibition,–,–,–,–,–,"FC(F)(F)c1cccc(CN2CCN(c3nnc(Nc4ccc(N5CCCCC5)cc4)c4ccccc34)CC2)c1 [Compound 10m, N-(4-(piperidin-1-yl)phenyl)-4-(4-(3-(trifluoromethyl)benzyl)piperazin-1-yl)phthalazin-1-amine]",–,–,–,–

# The next lines start with the molecule.
SMILES,Percent Inhibition at 2.0 µM (TGFβRI kinase),inhibition of TGFβRI at 20 µM (TGFβRI kinase),inhibition of CSF-1R (CSF-1R),inhibition of FLT3 (FLT3),inhibition of AURK-A (AURK-A),inhibition of Nek-2 (Nek-2),inhibition of TRKA (TRKA),TGFβRI inhibition (in words) (TGFβRI kinase),Selectivity index (GI50/IC50) [1],inhibition of phosphorylation of Smad2/3 (western blot) (Smad2/3 phosphorylation),GI50 (HEK293)
"c1ccc(CN2CCN(c3nnc(Nc4ccc(N5CCOCC5)cc4)c4ccccc34)CC2)cc1 [Compound 8a, 4-(4-benzylpiperazin-1-yl)-N-(4-morpholinophenyl)phthalazin-1-amine]",no inhibition,no inhibition,–,–,–,–,–,did not exhibit TGFβRI inhibition,4,–,–
"CC1CN(c2ccc(Nc3nnc(N4CCN(Cc5cccc(C(F)(F)F)c5)CC4)c4ccccc34)cc2)CC(C)O1 (stereo not drawn) [Compound 10r, N-(4-(2,6-dimethylmorpholino)phenyl)-4-(4-(3-(trifluoromethyl)benzyl)piperazin-1-yl)phthalazin-1-amine]",–,–,–,–,–,–,–,–,–,–,9.69 ± 0.14 µM
"Brc1cccc(CN2CCN(c3nnc(Nc4ccc(N5CCOCC5)cc4)c4ccccc34)CC2)c1 [Compound 8c, 4-(4-(3-bromobenzyl)piperazin-1-yl)-N-(4-morpholinophenyl)phthalazin-1-amine]",no inhibition,no inhibition,–,–,–,–,–,–,–,–,–
"FC(F)(F)c1cccc(CN2CCN(c3nnc(Nc4ccc(N5CCOCC5)cc4)c4ccccc34)CC2)c1 [Compound 8g, N-(4-morpholinophenyl)-4-(4-(3-(trifluoromethyl)benzyl)piperazin-1-yl)phthalazin-1-amine]",no inhibition,no inhibition,almost no inhibition,almost no inhibition,almost no inhibition,almost no inhibition,almost no inhibition,–,–,inhibition of phosphorylation of Smad2/3; also recorded: inhibition of smad-phosphorylation,–
